Results from ChEMBL document CHEMBL1138172, “Selective irreversible inhibition of fructose 1,6-bisphosphate aldolase from Trypanosoma brucei” (J Med Chem, 2006).
pKi: −log10 of the molar value. The source made the active and inactive calls. The calls are words filed in the database; no cut-off is given here.

Columns and labels:
[1] = target: T1, Fructose-bisphosphate aldolase, glycosomal (Trypanosoma brucei brucei) (UniProt P07752); assay: Inhibitory activity against mutated recombinant Trypanosoma brucei aldolase K116M
T1 sequence (whole entry): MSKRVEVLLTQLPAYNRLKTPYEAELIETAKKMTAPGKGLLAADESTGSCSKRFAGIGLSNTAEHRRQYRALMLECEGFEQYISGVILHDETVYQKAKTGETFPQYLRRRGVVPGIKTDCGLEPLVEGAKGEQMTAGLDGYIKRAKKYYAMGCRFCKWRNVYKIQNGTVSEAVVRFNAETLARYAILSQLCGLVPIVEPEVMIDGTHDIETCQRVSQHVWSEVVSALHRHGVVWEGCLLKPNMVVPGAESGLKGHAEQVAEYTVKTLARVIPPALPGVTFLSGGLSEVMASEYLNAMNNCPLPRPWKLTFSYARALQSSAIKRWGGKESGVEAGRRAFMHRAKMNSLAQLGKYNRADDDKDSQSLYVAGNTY

[2] = target: T1, Fructose-bisphosphate aldolase, glycosomal (Trypanosoma brucei brucei); assay: Protection of inhibitory activity by DHAP against Trypanosoma brucei aldolase at 10 mM after 5 min; design: scale not given: the % may be the effect or the level left
[3] = target: T1, Fructose-bisphosphate aldolase, glycosomal (Trypanosoma brucei brucei); assay: Protection of inhibitory activity by DHAP against Trypanosoma brucei aldolase at 10 mM after 15 min; design: scale not given: the % may be the effect or the level left
[4] = target: T1, Fructose-bisphosphate aldolase, glycosomal (Trypanosoma brucei brucei); assay: Protection of inhibitory activity by FBP against Trypanosoma brucei aldolase at 1 mM after 5 min; design: scale not given: the % may be the effect or the level left
[5] = target: T2, Fructose-bisphosphate aldolase, glycosomal (Trypanosoma brucei brucei, UniProt P07752); assay: Inhibition of Trypanosoma brucei class1 Aldolase
T2 sequence (P07752 whole entry): T1 sequence (whole entry)

[6] = target: T1, Fructose-bisphosphate aldolase, glycosomal (Trypanosoma brucei brucei); assay: Protection of inhibitory activity by DHAP against Trypanosoma brucei aldolase at 0.25 mM after 5 min; design: scale not given: the % may be the effect or the level left
[7] = target: T1, Fructose-bisphosphate aldolase, glycosomal (Trypanosoma brucei brucei); assay: Protection of inhibitory activity by DHAP against Trypanosoma brucei aldolase at 0.25 mM after 15 min; design: scale not given: the % may be the effect or the level left
[8] = target: T1, Fructose-bisphosphate aldolase, glycosomal (Trypanosoma brucei brucei); assay: Protection of inhibitory activity by DHAP against Trypanosoma brucei aldolase at 0.5 mM after 5 min; design: scale not given: the % may be the effect or the level left
[9] = target: T1, Fructose-bisphosphate aldolase, glycosomal (Trypanosoma brucei brucei); assay: Protection of inhibitory activity by DHAP against Trypanosoma brucei aldolase at 0.5 mM after 15 min; design: scale not given: the % may be the effect or the level left
[10] = target: T1, Fructose-bisphosphate aldolase, glycosomal (Trypanosoma brucei brucei); assay: Protection of inhibitory activity by DHAP against Trypanosoma brucei aldolase at 1 mM after 5 min; design: scale not given: the % may be the effect or the level left
[11] = target: T1, Fructose-bisphosphate aldolase, glycosomal (Trypanosoma brucei brucei); assay: Protection of inhibitory activity by DHAP against Trypanosoma brucei aldolase at 1 mM after 15 min; design: scale not given: the % may be the effect or the level left
[12] = target: T1, Fructose-bisphosphate aldolase, glycosomal (Trypanosoma brucei brucei); assay: Protection of inhibitory activity by FBP against Trypanosoma brucei aldolase at 1 mM after 15 min; design: scale not given: the % may be the effect or the level left
[13] = target: T1, Fructose-bisphosphate aldolase, glycosomal (Trypanosoma brucei brucei); assay: Protection of inhibitory activity by FBP against Trypanosoma brucei aldolase at 10 mM after 5 min; design: scale not given: the % may be the effect or the level left
[14] = target: T1, Fructose-bisphosphate aldolase, glycosomal (Trypanosoma brucei brucei); assay: Protection of inhibitory activity by FBP against Trypanosoma brucei aldolase at 10 mM after 15 min; design: scale not given: the % may be the effect or the level left
[15] = target: T1, Fructose-bisphosphate aldolase, glycosomal (Trypanosoma brucei brucei); assay: Protection of inhibitory activity by HBP against Trypanosoma brucei aldolase at 1 mM after 5 min; design: scale not given: the % may be the effect or the level left
[16] = target: T1, Fructose-bisphosphate aldolase, glycosomal (Trypanosoma brucei brucei); assay: Protection of inhibitory activity by HBP against Trypanosoma brucei aldolase at 1 mM after 15 min; design: scale not given: the % may be the effect or the level left
[17] = target: T1, Fructose-bisphosphate aldolase, glycosomal (Trypanosoma brucei brucei); assay: Protection of inhibitory activity by HBP against Trypanosoma brucei aldolase at 0.1 mM after 5 min; design: scale not given: the % may be the effect or the level left
[18] = target: T1, Fructose-bisphosphate aldolase, glycosomal (Trypanosoma brucei brucei); assay: Protection of inhibitory activity by HBP against Trypanosoma brucei aldolase at 0.1 mM after 15 min; design: scale not given: the % may be the effect or the level left
[19] = target: T1, Fructose-bisphosphate aldolase, glycosomal (Trypanosoma brucei brucei); assay: Protection of inhibitory activity by NBP against Trypanosoma brucei aldolase at 1 mM after 5 min; design: scale not given: the % may be the effect or the level left
[20] = target: T1, Fructose-bisphosphate aldolase, glycosomal (Trypanosoma brucei brucei); assay: Protection of inhibitory activity by NBP against Trypanosoma brucei aldolase at 1 mM after 15 min; design: scale not given: the % may be the effect or the level left
[21] = target: T3, Fructose-bisphosphate aldolase A (Oryctolagus cuniculus) (UniProt P00883); assay: Residual activity against rabbit muscle class1 Aldolase at 0.1 mM after 5 min; conditions: Muscle tissue
T3 sequence (whole entry): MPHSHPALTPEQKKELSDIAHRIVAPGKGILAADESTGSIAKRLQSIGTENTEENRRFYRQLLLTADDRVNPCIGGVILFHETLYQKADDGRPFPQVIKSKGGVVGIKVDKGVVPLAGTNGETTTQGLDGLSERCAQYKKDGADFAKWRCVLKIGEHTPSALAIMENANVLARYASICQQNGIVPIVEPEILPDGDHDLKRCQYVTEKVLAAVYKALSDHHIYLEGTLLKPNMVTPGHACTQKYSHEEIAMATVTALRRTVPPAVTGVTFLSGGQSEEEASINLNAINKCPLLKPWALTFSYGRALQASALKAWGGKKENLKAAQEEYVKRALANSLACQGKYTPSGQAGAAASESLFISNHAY

[22] = target: T3, Fructose-bisphosphate aldolase A (Oryctolagus cuniculus); assay: Residual activity against rabbit muscle class1 Aldolase at 0.1 mM after 15 min; conditions: Muscle tissue
[23] = target: T1, Fructose-bisphosphate aldolase, glycosomal (Trypanosoma brucei brucei); assay: Residual activity against Trypanosoma brucei class1 Aldolase at 0.5 mM after 5 min
[24] = target: T1, Fructose-bisphosphate aldolase, glycosomal (Trypanosoma brucei brucei); assay: Residual activity against Trypanosoma brucei class1 Aldolase at 0.5 mM after 15 min
[25] = target: T1, Fructose-bisphosphate aldolase, glycosomal (Trypanosoma brucei brucei); assay: Residual activity against Trypanosoma brucei class1 Aldolase at 0.02 mM after 5 min
[26] = target: T1, Fructose-bisphosphate aldolase, glycosomal (Trypanosoma brucei brucei); assay: Residual activity against Trypanosoma brucei class1 Aldolase at 0.02 mM after 15 min
[27] = target: T1, Fructose-bisphosphate aldolase, glycosomal (Trypanosoma brucei brucei); assay: Residual activity against Trypanosoma brucei class1 Aldolase at 100 uM after 15 min
Method in brief: (§1)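 Aldolases from different sources, including mammalian (human liver) and protozoan parasite enzymes, were each incubated at 0.2 mg/mL with the inhibitor at 100 µM. Residual enzyme activity was then measured.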

[28] = target: T4, Fructose-1,6-bisphospate aldolase (Leishmania mexicana) (UniProt Q9U5N6); assay: Residual activity against Leishmania mexicana class1 Aldolase at 100 uM after 15 min; method in brief: as §1
T4 sequence (whole entry): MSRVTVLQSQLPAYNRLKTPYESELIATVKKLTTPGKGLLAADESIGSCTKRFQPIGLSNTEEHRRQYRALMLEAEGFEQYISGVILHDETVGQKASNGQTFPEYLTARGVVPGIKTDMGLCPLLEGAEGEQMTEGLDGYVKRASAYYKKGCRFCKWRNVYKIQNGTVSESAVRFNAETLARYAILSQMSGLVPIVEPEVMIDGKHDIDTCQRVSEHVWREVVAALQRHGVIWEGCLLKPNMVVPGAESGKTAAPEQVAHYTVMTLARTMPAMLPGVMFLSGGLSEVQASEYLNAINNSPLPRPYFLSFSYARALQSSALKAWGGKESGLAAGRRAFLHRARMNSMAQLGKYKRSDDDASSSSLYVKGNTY

[29] = target: T5, Aldolase (Plasmodium falciparum) (UniProt Q27744); assay: Residual activity against Plasmodium falciparum class1 Aldolase at 100 uM after 15 min; method in brief: as §1
T5 sequence (whole entry): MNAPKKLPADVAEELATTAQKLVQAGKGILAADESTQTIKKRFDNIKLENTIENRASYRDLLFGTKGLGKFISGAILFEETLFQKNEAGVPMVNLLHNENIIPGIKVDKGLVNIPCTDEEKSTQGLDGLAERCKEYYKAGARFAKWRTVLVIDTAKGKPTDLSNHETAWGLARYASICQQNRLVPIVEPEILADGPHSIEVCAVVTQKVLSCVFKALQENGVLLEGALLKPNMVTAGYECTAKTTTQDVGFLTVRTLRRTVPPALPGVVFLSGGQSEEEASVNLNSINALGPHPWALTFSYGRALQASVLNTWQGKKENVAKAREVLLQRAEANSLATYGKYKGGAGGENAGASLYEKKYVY

[30] = target: T3, Fructose-bisphosphate aldolase A (Oryctolagus cuniculus); assay: Residual activity against rabbit muscle class1 Aldolase at 1 mM after 5 min; conditions: Muscle tissue
[31] = target: T3, Fructose-bisphosphate aldolase A (Oryctolagus cuniculus); assay: Residual activity against rabbit muscle class1 Aldolase at 1 mM after 15 min; conditions: Muscle tissue
[32] = target: Fructose-bisphosphate aldolase B (Homo sapiens) (UniProt P05062); assay: Residual activity against human liver class1 Aldolase at 100 uM after 15 min
Chain of Fructose-bisphosphate aldolase B (Homo sapiens) (P05062 whole entry, looked up): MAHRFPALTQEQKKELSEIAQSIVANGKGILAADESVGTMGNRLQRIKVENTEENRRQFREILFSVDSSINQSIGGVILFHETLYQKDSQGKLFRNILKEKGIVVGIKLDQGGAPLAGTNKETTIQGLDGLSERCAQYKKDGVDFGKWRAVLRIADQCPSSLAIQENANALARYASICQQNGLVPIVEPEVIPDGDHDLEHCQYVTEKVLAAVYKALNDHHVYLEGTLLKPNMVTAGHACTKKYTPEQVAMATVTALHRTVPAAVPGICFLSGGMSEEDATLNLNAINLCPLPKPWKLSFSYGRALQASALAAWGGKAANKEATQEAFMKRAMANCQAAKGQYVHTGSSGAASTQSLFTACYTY

For `O=Cc1c(O)ccc2cc(OP(=O)(O)O)ccc12`, which inhibition [1] is on record?
The inhibition was “inactive”.

What about the Activity [2] of the same molecule?
The Activity was 80%.

What about the Activity [3] of the same molecule?
The Activity was 70%.

And the Activity [4]?
Its Activity is 80%.

And the pKi [5]?
The pKi was 4.64.

What about the Activity [6] of the same molecule?
The Activity was 56%.

And the Activity [7]?
The Activity was 48%.

What about the Activity [8] of the same molecule?
The Activity was 63%.

And the Activity [9]?
The Activity was 44%.

What about the Activity [10] of the same molecule?
Its Activity is 60%.

And the Activity [11]?
Its Activity is 52%.

What about the Activity [12] of the same molecule?
The Activity was 51%.

And the Activity [13]?
Its Activity is 100%.

And the Activity [14]?
The Activity was 89%.

What about the Activity [15] of the same molecule?
Its Activity is 100%.

What about the Activity [16] of the same molecule?
The Activity was 100%.

What about the Activity [17] of the same molecule?
The Activity was 100%.

What about the Activity [18] of the same molecule?
The Activity was 100%.

What about the Activity [19] of the same molecule?
Its Activity is 100%.

And the Activity [20]?
The Activity was 100%.

What about the Activity [21] of the same molecule?
The Activity was 100%.

What about the Activity [22] of the same molecule?
Its Activity is 100%.

What about the Activity [23] of the same molecule?
Its Activity is < 20%.

And the Activity [24]?
The Activity was 0%.

What about the Activity [25] of the same molecule?
Its Activity is 75%.

And the Activity [26]?
The Activity was 50%.

What about the Activity [27] of the same molecule?
The Activity was < 0.5%.

What about the Activity [28] of the same molecule?
Its Activity is 15%.

And the Activity [29]?
Its Activity is 30%.

And the Activity [30]?
The Activity was 80%.

What about the Activity [31] of the same molecule?
Its Activity is 80%.

What about the Activity [32] of the same molecule?
Its Activity is 100%.
